Reference: ChEMBL document CHEMBL4350999, “Enhanced tumor retention of NTSR1-targeted agents by employing a hydrophilic cysteine cathepsin inhibitor” (Eur J Med Chem, 2019)
Activity calls are given as the source filed them. No cut-off for these calls is given here.

What was measured:
[1] = Drug excretion in SCID mouse xenografted with human HT-29 cells at 0.37 MBq/mouse, iv measured at 4 hrs using 177Lu labelled compound by gamma counter analysis; type: ADME, organism-based; conditions: in vivo
Procedure, shortened: (§1)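 Female SCID mice bearing s.c. flank HT-29 xenografts (5 × 10^6 cells in Matrigel, ~80 mm3). Given 10 μCi (0.37 MBq) 177Lu conjugate i.v. by tail vein; groups sacrificed at 4, 24, 72 h. Tissues weighed and gamma-counted as %ID/g, excretion as %ID; n = 5, mean ± SD. Blocking arms: colchicine 1 mg/kg i.p. beforehand, or D-lysine 40 mg/kg co-injected.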

[2] = Drug uptake in blood of SCID mouse xenografted with human HT-29 cells at 0.37 MBq/mouse, iv measured at 4 hrs using 177Lu labelled compound by gamma counter analysis; type: ADME, organism-based; conditions: in vivo; procedure, shortened: as §1
[3] = Drug uptake in heart of SCID mouse xenografted with human HT-29 cells at 0.37 MBq/mouse, iv measured at 4 hrs using 177Lu labelled compound by gamma counter analysis; type: ADME, organism-based; conditions: in vivo
Procedure, shortened: (§2)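 Female SCID mice (5 weeks) bore s.c. flank xenografts of HT-29 cells (5 × 10^6 in Matrigel), used at about 80 mm3 (two weeks) and randomized. Each mouse received 10 μCi (0.37 MBq) of HPLC-purified 177Lu-conjugate via tail vein. Tissues were excised, weighed and gamma-counted, expressed as %ID/g; mean ± SD, n = 5.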

[4] = Drug uptake in liver of SCID mouse xenografted with human HT-29 cells at 0.37 MBq/mouse, iv measured at 4 hrs using 177Lu labelled compound by gamma counter analysis; type: ADME, organism-based; conditions: in vivo; procedure, shortened: as §2
[5] = Drug uptake in stomach of SCID mouse xenografted with human HT-29 cells at 0.37 MBq/mouse, iv measured at 4 hrs using 177Lu labelled compound by gamma counter analysis; type: ADME, organism-based; conditions: in vivo
Procedure, shortened: (§3)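 Female SCID mice (5 weeks old) received s.c. flank HT-29 cells (5 × 10^6 in Matrigel). At ~80 mm3, two weeks later, mice were randomized and given 10 μCi (0.37 MBq) of purified 177Lu conjugate i.v. by tail vein. Mice were killed at 4, 24 or 72 h. Tissues were weighed and gamma counted as %ID/g, mean ± SD, n = 5. Tumor-to-tissue ratios were calculated.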

[6] = Drug uptake in small intestine of SCID mouse xenografted with human HT-29 cells at 0.37 MBq/mouse, iv measured at 4 hrs using 177Lu labelled compound by gamma counter analysis; type: ADME, organism-based; conditions: in vivo; procedure, shortened: as §2
[7] = Drug uptake in kidney of SCID mouse xenografted with human HT-29 cells at 0.37 MBq/mouse, iv measured at 4 hrs using 177Lu labelled compound by gamma counter analysis; type: ADME, organism-based; conditions: in vivo; procedure, shortened: as §2
[8] = Drug uptake in liver of SCID mouse xenografted with human HT-29 cells at 0.37 MBq/mouse, iv measured at 24 hrs using 177Lu labelled compound by gamma counter analysis; type: ADME, organism-based; conditions: in vivo; procedure, shortened: as §2
[9] = Drug uptake in spleen of SCID mouse xenografted with human HT-29 cells at 0.37 MBq/mouse, iv measured at 24 hrs using 177Lu labelled compound by gamma counter analysis; type: ADME, organism-based; conditions: in vivo; procedure, shortened: as §3
[10] = Drug uptake in large intestine of SCID mouse xenografted with human HT-29 cells at 0.37 MBq/mouse, iv measured at 24 hrs using 177Lu labelled compound by gamma counter analysis; type: ADME, organism-based; conditions: in vivo; procedure, shortened: as §2
[11] = Drug uptake in brain of SCID mouse xenografted with human HT-29 cells at 0.37 MBq/mouse, iv measured at 24 hrs using 177Lu labelled compound by gamma counter analysis; type: ADME, organism-based; conditions: in vivo; procedure, shortened: as §2
[12] = Drug uptake in heart of SCID mouse xenografted with human HT-29 cells at 0.37 MBq/mouse, iv measured at 72 hrs using 177Lu labelled compound by gamma counter analysis; type: ADME, organism-based; conditions: in vivo; procedure, shortened: as §2
[13] = Drug uptake in liver of SCID mouse xenografted with human HT-29 cells at 0.37 MBq/mouse, iv measured at 72 hrs using 177Lu labelled compound by gamma counter analysis; type: ADME, organism-based; conditions: in vivo; procedure, shortened: as §2
[14] = Drug uptake in large intestine of SCID mouse xenografted with human HT-29 cells at 0.37 MBq/mouse, iv measured at 72 hrs using 177Lu labelled compound by gamma counter analysis; type: ADME, organism-based; conditions: in vivo; procedure, shortened: as §2
[15] = Drug uptake in kidney of SCID mouse xenografted with human HT-29 cells at 0.37 MBq/mouse, iv measured at 72 hrs using 177Lu labelled compound by gamma counter analysis; type: ADME, organism-based; conditions: in vivo; procedure, shortened: as §2
[16] = Drug uptake in bone of SCID mouse xenografted with human HT-29 cells at 0.37 MBq/mouse, iv measured at 72 hrs using 177Lu labelled compound by gamma counter analysis; type: ADME, organism-based, Bone element; conditions: in vivo; procedure, shortened: as §2
[17] = Drug uptake in SCID mouse xenografted with human HT-29 cells assessed as tumour retention level at 0.37 MBq/mouse, iv measured at 72 hrs using 177Lu labelled compound by gamma counter analysis; type: ADME, organism-based; conditions: in vivo; procedure, shortened: as §1
[18] = Drug excretion in SCID mouse xenografted with human HT-29 cells at 0.37 MBq/mouse, iv measured after 72 hrs using 177Lu labelled compound; type: ADME, organism-based; conditions: in vivo; procedure, shortened: as §1
[19] = Octanol-PBS buffer distribution coefficient, log D of 177Lu labelled compound at pH 7.4 by radiometric analysis; type: physicochemical
Procedure, shortened: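 177Lu conjugate partitioned between 1-octanol and PBS pH 7.4. 100 μL aliquots from each layer were gamma counted, and LogD7.4 was calculated from the counts.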

[20] = 1-Octanol-PBS buffer distribution coefficient, log D of natEu labelled compound at pH 7.4 by time resolved fluorescence analysis; type: physicochemical
Procedure, shortened: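 natEu-labelled conjugate (300 μg) in 0.2 mL PBS pH 7.4 partitioned against 0.2 mL 1-octanol; 100 μL aliquots from each layer dried under vacuum and taken up in water. Time-resolved fluorescence read at 590 nm with 380 nm excitation, and LogD7.4 calculated from the two layers.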

[21] = Ratio of drug uptake in SCID mouse xenograted with human HT-29 cells assessed as tumour retention to drug uptake in blood of SCID mouse xenografted with human HT-29 cells measured after 24 hrs using 177Lu labelled compound; type: ADME, tissue-based, Tumor/Blood; procedure, shortened: as §3
[22] = Ratio of drug uptake in SCID mouse xenograted with human HT-29 cells assessed as tumour retention to drug uptake in muscle of SCID mouse xenografted with human HT-29 cells measured after 24 hrs using 177Lu labelled compound; type: ADME, tissue-based, Tumor/Muscle; procedure, shortened: as §3
[23] = target: Procathepsin L (Homo sapiens, UniProt P07711); experiment: Binding affinity to human liver cathepsin L assessed as protein-conjugate adduct formation incubated for 30 mins using 177Lu labelled compound by SDS-PAGE analysis
Procathepsin L, sequence (P07711 114-333 limits assumed): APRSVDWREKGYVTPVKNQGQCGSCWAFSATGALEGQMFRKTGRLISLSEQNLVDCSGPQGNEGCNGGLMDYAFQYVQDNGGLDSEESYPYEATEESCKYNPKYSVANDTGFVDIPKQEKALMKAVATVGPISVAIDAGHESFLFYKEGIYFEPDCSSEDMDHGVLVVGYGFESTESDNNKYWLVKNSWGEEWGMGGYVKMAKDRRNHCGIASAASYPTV
Procedure, shortened: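 Purified human liver CatB or CatL (3 nM) in 50 mM sodium acetate/1 mM EDTA pH 5.0 incubated 30 min with 177Lu conjugate (500,000 cpm) in Tris/MgCl2/DTT buffer pH 5.5, alone or with E-64 (10 μM) or N1 (20 μM). Mixtures heated 85 °C 2 min, run on 16% tris-glycine gel at 110 V for 90 min, and read by phosphor autoradiography.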

| Drug excretion [1] | Drug uptake [2] | Drug uptake [3] | Drug uptake [4] | Drug uptake [5] | Drug uptake [6] | Drug uptake [7] | Drug uptake [8] | Drug uptake [9] | Drug uptake [10] | Drug uptake [11] | Drug uptake [12] | Drug uptake [13] | Drug uptake [14] | Drug uptake [15] | Drug uptake [16] | Drug uptake [17] | Drug excretion [18] | logD [19] | logD [20] | SMILES | further results |
| --- | --- | --- | --- | --- | --- | --- | --- | --- | --- | --- | --- | --- | --- | --- | --- | --- | --- | --- | --- | --- | --- |
| 16.6 %ID | 1.22 % ID/g | 1.4 % ID/g | 38.6 % ID/g | 1.7 % ID/g | 6.1 % ID/g | 58.2 % ID/g | 26 % ID/g | 17 % ID/g | 2.1 % ID/g | 0.04 % ID/g | 0.4 % ID/g | 11 % ID/g | 1.6 % ID/g | 45 % ID/g | 1.1 % ID/g | 6.3 % ID/g | 57 %ID | -1.95 | -2.1 | Cc1cc(C)c(C(=O)OCC(=O)[C@H](CCCCNC(=O)CNC(=O)[C@@H](CO)NC(=O)[C@@H](CO)NC(=O)[C@@H](CO)NC(=O)Cn2cc(C[C@H](NC(=O)CN3CCN(CC(=O)O)CCN(CC(=O)O)CCN(CC(=O)O)CC3)C(=O)N[C@H](CO)C(=O)N[C@H](CO)C(=O)N[C@H](CO)C(=O)N[C@@H](CCCCN)C(=O)N3CCC[C@H]3C(=O)N(C)[C@@H](CCCNC(=N)N)C(=O)N[C@@H](CCCNC(=N)N)C(=O)N3CCC[C@H]3C(=O)N[C@@H](Cc3c(C)cc(O)cc3C)C(=O)N[C@H](C(=O)N[C@@H](CC(C)C)C(=O)O)C(C)(C)C)nn2)NC(=O)[C@H](Cc2ccccc2)NC(=O)OCc2ccccc2)c(C)c1 | Kp at 24 h [21]: 69; Ratio [22]: 30 |
| 75 %ID | 0.01 % ID/g | 0.13 % ID/g | 0.42 % ID/g | 0.27 % ID/g | 2.9 % ID/g | 57 % ID/g | 0.4 % ID/g | 1.6 % ID/g | 0.73 % ID/g | 0.01 % ID/g |  | 0.26 % ID/g | 0.36 % ID/g | 15 % ID/g | 0.12 % ID/g | 2.6 % ID/g | 91.6 %ID | -3.51 | -3.71 | Cc1cc(O)cc(C)c1C[C@H](NC(=O)[C@@H]1CCCN1C(=O)[C@H](CCCNC(=N)N)NC(=O)[C@H](CCCNC(=N)N)N(C)C(=O)[C@@H]1CCCN1C(=O)[C@H](CCCCN)NC(=O)[C@@H](CO)NC(=O)[C@@H](CO)NC(=O)[C@@H](CO)NC(=O)[C@H](Cc1cn(CCNC(=O)[C@H](CCCNC(=N)N)NC(=O)[C@H](CC(C)C)NC(=O)CCC(=O)O)nn1)NC(=O)CN1CCN(CC(=O)O)CCN(CC(=O)O)CCN(CC(=O)O)CC1)C(=O)N[C@H](C(=O)N[C@@H](CC(C)C)C(=O)O)C(C)(C)C | Activity [23]: inactive |
| 36.6 %ID | 0.83 % ID/g | 1.1 % ID/g | 9.2 % ID/g | 1.6 % ID/g | 7.6 % ID/g | 64 % ID/g | 8.3 % ID/g | 18 % ID/g | 2.6 % ID/g | 0.04 % ID/g | 0.27 % ID/g | 5.3 % ID/g | 1.62 % ID/g | 28 % ID/g | 1 % ID/g | 3.4 % ID/g | 73 %ID |  |  | Cc1cc(O)cc(C)c1C[C@H](NC(=O)[C@@H]1CCCN1C(=O)[C@H](CCCNC(=N)N)NC(=O)[C@H](CCCNC(=N)N)N(C)C(=O)[C@@H]1CCCN1C(=O)[C@H](CCCCN)NC(=O)[C@@H](CO)NC(=O)[C@@H](CO)NC(=O)[C@@H](CO)NC(=O)[C@H](Cc1cn(CC(=O)N[C@H](CO)C(=O)N[C@H](CO)C(=O)N[C@H](CO)C(=O)NCC(=O)NCCCC[C@H](NC(=O)[C@H](Cc2ccccc2)NC(=O)OCc2ccccc2)C(=O)NCCc2ccccc2)nn1)NC(=O)CN1CCN(CC(=O)O)CCN(CC(=O)O)CCN(CC(=O)O)CC1)C(=O)N[C@H](C(=O)N[C@@H](CC(C)C)C(=O)O)C(C)(C)C |  |
| 70 %ID | 0.02 % ID/g | 0.14 % ID/g | 0.78 % ID/g | 0.34 % ID/g | 3.5 % ID/g | 67 % ID/g | 0.73 % ID/g | 1.7 % ID/g | 1.1 % ID/g | 0.02 % ID/g | 0.04 % ID/g | 0.67 % ID/g | 0.73 % ID/g | 46 % ID/g | 0.6 % ID/g | 3.9 % ID/g | 80.8 %ID | -3.78 | -3.69 | Cc1cc(O)cc(C)c1C[C@H](NC(=O)[C@@H]1CCCN1C(=O)[C@H](CCCNC(=N)N)NC(=O)[C@H](CCCNC(=N)N)N(C)C(=O)[C@@H]1CCCN1C(=O)[C@H](CCCCN)NC(=O)[C@@H](CO)NC(=O)[C@@H](CO)NC(=O)[C@@H](CO)NC(=O)[C@H](Cc1cn(CCNC(=O)[C@H](CCCNC(=N)N)NC(=O)[C@H](CC(C)C)NC(=O)C2OC2C(=O)O)nn1)NC(=O)CN1CCN(CC(=O)O)CCN(CC(=O)O)CCN(CC(=O)O)CC1)C(=O)N[C@H](C(=O)N[C@@H](CC(C)C)C(=O)O)C(C)(C)C (stereo partly drawn) | Kp at 24 h [21]: 422; Ratio [22]: 137; Activity [23]: Active |
